Measured values from ChEMBL document CHEMBL4257453, “Identification of karanjin isolated from the Indian beech tree as a potent CYP1 enzyme inhibitor with cellular efficacy via screening of a natural product repository” (Medchemcomm, 2018).
Values belong to the compound of their own block, whether it stands above or below them.

Experiments:
[1] = biological target: T1, CYP1A1 (Homo sapiens, UniProt P04798); test: Inhibition of recombinant human CYP1A1 expressed in baker's yeast-derived microsomes (Sacchrosomes) at 10 uM using 7-ethoxyresorufin substrate by EROD assay relative to control; settings: probe 7-ethoxyresorufin
T1 sequence (P04798 whole entry): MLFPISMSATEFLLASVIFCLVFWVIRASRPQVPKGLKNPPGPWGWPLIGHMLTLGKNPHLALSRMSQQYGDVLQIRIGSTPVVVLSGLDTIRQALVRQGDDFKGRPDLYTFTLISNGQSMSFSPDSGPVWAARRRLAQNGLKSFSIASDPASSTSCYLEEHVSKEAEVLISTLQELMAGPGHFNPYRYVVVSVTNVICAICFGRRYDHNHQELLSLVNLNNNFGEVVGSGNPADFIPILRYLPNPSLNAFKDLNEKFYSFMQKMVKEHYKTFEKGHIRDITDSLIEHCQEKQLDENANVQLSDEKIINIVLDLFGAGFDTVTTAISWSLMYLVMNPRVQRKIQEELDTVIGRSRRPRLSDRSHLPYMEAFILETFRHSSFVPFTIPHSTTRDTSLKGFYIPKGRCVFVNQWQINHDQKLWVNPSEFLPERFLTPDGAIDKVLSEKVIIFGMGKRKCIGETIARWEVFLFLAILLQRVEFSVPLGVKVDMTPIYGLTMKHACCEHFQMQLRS
In short: (§1)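 Yeast microsomes carrying recombinant CYP (Sacchrosomes). Substrates per isoform are 7-ethoxyresorufin, 3-cyano-7-ethoxycoumarin, EOMCC or dibenzylfluorescein, read as endpoint fluorescence. Background from compound-only wells without enzyme is subtracted. Independent triplicate runs; α-naphthoflavone positive control.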

[2] = biological target: Cytochrome P450 2D6 (Homo sapiens, UniProt P10635); test: Inhibition of human recombinant CYP2D6 expressed in HEK293 cells using 7-ethoxy-methyloxy-3-cyanocoumarin substrate substrate preincubated for 30 mins followed by substrate addition and measured after 60 mins by fluorescence assay relative to control; type: ADME, cell-based
Sequence of Cytochrome P450 2D6 (P10635 whole entry): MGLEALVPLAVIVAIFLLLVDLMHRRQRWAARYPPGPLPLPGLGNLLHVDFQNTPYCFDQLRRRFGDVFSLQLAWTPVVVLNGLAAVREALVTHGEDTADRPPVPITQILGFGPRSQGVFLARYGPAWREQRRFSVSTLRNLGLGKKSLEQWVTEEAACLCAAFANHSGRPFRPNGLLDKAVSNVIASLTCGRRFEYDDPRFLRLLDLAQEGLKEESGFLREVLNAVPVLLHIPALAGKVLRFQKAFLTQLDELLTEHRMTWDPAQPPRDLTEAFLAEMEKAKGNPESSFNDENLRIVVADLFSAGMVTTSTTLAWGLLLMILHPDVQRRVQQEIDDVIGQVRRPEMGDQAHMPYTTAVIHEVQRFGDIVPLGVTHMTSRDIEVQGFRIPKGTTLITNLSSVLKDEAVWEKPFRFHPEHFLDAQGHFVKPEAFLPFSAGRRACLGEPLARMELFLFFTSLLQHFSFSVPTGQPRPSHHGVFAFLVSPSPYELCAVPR
In short: (§2)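 HEK293 cells adapted to suspension and transiently transfected with pcDNA3.1 plasmids carrying the individual CYP; 100×10^3 cells per well in triplicate. […] Fluorogenic substrate is then added at 5 μM and fluorescence read for 60 min.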

[3] = biological target: T2, CYP1A2 (Homo sapiens, UniProt P05177); test: Inhibition of recombinant human CYP1A2 expressed in baker's yeast-derived microsomes (Sacchrosomes) at 10 uM using 3-cyano-7-ethoxycoumarin substrate by EROD assay relative to control; type: ADME; settings: probe 3-cyano-7-ethoxycoumarin; in short: as §1
T2 sequence (P05177 whole entry): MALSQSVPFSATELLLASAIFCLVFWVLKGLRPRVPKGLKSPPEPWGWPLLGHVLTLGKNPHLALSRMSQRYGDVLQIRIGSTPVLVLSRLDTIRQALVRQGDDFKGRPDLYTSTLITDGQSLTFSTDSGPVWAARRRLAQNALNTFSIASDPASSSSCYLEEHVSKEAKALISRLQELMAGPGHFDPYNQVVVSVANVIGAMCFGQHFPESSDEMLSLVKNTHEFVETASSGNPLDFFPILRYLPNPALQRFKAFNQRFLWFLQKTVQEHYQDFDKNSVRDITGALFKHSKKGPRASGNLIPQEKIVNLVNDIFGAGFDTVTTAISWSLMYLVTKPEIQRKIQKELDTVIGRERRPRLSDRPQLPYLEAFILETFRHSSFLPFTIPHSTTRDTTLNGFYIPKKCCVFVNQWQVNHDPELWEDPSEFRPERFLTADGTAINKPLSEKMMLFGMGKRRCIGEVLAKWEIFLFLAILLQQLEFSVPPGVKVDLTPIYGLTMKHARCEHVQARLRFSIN

[4] = biological target: CYP2C19 (Homo sapiens, UniProt P33261); test: Inhibition of recombinant human CYP2C19 expressed in baker's yeast-derived microsomes (Sacchrosomes) at 10 uM using 3-cyano-7-ethoxycoumarin substrate by EROD assay relative to control; type: ADME; settings: probe 3-cyano-7-ethoxycoumarin
Sequence of CYP2C19 (P33261 whole entry): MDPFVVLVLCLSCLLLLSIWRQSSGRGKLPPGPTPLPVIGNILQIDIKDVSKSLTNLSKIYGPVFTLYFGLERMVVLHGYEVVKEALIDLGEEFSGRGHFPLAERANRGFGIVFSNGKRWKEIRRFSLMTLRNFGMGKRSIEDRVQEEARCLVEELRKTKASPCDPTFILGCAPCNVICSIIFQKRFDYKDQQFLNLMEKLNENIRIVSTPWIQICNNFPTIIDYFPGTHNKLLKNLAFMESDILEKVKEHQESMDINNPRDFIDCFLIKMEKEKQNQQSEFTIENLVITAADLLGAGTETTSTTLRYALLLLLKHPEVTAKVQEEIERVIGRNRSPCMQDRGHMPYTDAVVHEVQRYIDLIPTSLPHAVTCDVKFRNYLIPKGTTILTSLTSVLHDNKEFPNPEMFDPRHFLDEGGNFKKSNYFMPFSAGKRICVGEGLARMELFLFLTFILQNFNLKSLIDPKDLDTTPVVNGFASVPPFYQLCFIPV
In short: as §1, with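 “(Sacchrosomes). […]” for “(Sacchrosomes).”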

[5] = biological target: T3, Cytochrome P450 1B1 (Homo sapiens, UniProt Q16678); test: Inhibition of human recombinant CYP1B1 expressed in HEK293 cells using 7-ethoxyresorufin substrate substrate preincubated for 30 mins followed by substrate addition and measured after 60 mins by fluorescence assay relative to control; type: ADME, cell-based; in short: as §2
T3 sequence (Q16678 whole entry): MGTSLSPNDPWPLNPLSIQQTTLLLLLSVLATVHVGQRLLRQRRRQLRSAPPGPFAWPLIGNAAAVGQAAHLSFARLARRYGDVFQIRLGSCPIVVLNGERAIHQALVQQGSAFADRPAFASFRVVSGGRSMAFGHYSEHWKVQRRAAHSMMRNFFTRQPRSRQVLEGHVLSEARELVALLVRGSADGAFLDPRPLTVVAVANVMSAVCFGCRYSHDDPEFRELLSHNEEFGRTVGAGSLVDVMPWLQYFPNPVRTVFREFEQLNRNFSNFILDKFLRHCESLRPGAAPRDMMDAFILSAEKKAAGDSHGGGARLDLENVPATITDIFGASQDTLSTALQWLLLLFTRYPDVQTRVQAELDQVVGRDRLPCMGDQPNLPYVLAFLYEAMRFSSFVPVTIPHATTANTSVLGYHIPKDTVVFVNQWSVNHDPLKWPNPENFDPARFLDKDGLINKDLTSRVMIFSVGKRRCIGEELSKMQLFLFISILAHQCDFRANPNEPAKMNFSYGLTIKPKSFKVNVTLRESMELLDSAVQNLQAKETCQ

[6] = biological target: Cytochrome P450 2C9 (Homo sapiens, UniProt P11712); test: Inhibition of human recombinant CYP2C9 expressed in HEK293 cells using 3-cyano-7-ethoxycoumarin substrate substrate preincubated for 30 mins followed by substrate addition and measured after 60 mins by fluorescence assay relative to control; type: ADME, cell-based; in short: as §2
Sequence of Cytochrome P450 2C9 (P11712 whole entry): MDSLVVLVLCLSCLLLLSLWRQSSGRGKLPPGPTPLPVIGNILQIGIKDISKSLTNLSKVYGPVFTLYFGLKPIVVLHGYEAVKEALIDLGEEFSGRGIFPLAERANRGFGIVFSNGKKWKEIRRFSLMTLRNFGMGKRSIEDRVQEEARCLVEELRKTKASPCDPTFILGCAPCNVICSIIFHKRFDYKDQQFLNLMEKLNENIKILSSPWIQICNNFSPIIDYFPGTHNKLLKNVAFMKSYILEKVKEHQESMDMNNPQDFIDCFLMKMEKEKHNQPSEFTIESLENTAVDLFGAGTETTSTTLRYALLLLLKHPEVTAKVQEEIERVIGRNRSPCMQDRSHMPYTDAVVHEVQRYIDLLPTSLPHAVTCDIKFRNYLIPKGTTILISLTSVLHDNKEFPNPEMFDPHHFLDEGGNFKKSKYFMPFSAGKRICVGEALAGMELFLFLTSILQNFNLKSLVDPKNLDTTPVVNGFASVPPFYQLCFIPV

[7] = biological target: T4, CYP1B1 (Homo sapiens, UniProt Q16678); test: Inhibition of recombinant human CYP1B1 expressed in baker's yeast-derived microsomes (Sacchrosomes) at 10 uM using 7-ethoxyresorufin substrate by EROD assay relative to control; type: ADME; settings: probe 7-ethoxyresorufin
T4 sequence (Q16678 whole entry): T3 sequence (Q16678 whole entry)
In short: as §1, with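 “(Sacchrosomes). […]” for “(Sacchrosomes).”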

[8] = biological target: T5, Cytochrome P450 1A1 (Homo sapiens, UniProt P04798); test: Inhibition of human recombinant CYP1A1 expressed in HEK293 cells using 7-ethoxyresorufin substrate preincubated for 30 mins followed by substrate addition and measured after 60 mins by fluorescence assay relative to control; type: cell-based; in short: as §2
T5 sequence (P04798 whole entry): T1 sequence (P04798 whole entry)

[9] = biological target: T6, Cytochrome P450 1A2 (Homo sapiens, UniProt P05177); test: Inhibition of human recombinant CYP1A2 expressed in HEK293 cells using 3-cyano-7-ethoxycoumarin substrate preincubated for 30 mins followed by substrate addition and measured after 60 mins by fluorescence assay relative to control; type: ADME, cell-based; in short: as §2
T6 sequence (P05177 whole entry): T2 sequence (P05177 whole entry)

[10] = biological target: CYP3A4 (Homo sapiens, UniProt P08684); test: Inhibition of recombinant human CYP3A4 expressed in baker's yeast-derived microsomes (Sacchrosomes) at 10 uM using dibenzylfluorescein substrate by EROD assay relative to control; type: ADME; settings: probe dibenzylfluorescein
Sequence of CYP3A4 (P08684 whole entry): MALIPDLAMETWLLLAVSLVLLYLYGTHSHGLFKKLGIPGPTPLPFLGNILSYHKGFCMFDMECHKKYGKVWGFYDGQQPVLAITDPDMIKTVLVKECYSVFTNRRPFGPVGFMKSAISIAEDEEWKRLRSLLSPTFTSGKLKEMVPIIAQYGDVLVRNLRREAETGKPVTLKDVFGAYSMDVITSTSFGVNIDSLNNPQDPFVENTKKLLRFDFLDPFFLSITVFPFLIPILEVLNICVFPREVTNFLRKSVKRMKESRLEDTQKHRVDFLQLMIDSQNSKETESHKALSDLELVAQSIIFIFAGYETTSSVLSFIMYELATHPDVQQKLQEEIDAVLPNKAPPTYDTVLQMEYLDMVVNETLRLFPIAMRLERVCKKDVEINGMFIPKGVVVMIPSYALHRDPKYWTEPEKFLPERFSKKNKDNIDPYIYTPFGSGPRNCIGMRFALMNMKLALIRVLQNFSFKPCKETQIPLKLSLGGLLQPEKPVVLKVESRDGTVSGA
In short: as §1, with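 “(Sacchrosomes). […]” for “(Sacchrosomes).”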

[11] = biological target: CYP2C9 (Homo sapiens, UniProt P11712); test: Inhibition of recombinant human CYP2C9 expressed in baker's yeast-derived microsomes (Sacchrosomes) at 10 uM using 3-cyano-7-ethoxycoumarin substrate by EROD assay relative to control; type: ADME; settings: probe 3-cyano-7-ethoxycoumarin
Sequence of CYP2C9 (P11712 whole entry): as the sequence (P11712 whole entry) above
In short: as §1, with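 “(Sacchrosomes). […]” for “(Sacchrosomes).”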

[12] = biological target: T1, CYP1A1; test: Inhibition of human recombinant CYP1A1 expressed in HEK293 cells at 10 uM using 7-ethoxyresorufin substrate preincubated for 30 mins followed by substrate addition and measured after 60 mins by fluorescence assay relative to control; type: cell-based; settings: HEK293 cells expressing human recombinant CYP1A1, probe 7-ethoxyresorufin; in short: as §2
[13] = biological target: Cytochrome P450 2C19 (Homo sapiens, UniProt P33261); test: Inhibition of human recombinant CYP2C19 expressed in HEK293 cells using 3-cyano-7-ethoxycoumarin substrate substrate preincubated for 30 mins followed by substrate addition and measured after 60 mins by fluorescence assay relative to control; type: ADME, cell-based; in short: as §2
Sequence of Cytochrome P450 2C19 (P33261 whole entry): as the sequence (P33261 whole entry) above

[14] = biological target: CYP2D6 (Homo sapiens, UniProt P10635); test: Inhibition of recombinant human CYP2D6 expressed in baker's yeast-derived microsomes (Sacchrosomes) at 10 uM using 7-ethoxy-methyloxy-3-cyanocoumarin substrate by EROD assay relative to control; type: ADME; settings: probe 7-ethoxy-methyloxy-3-cyanocoumarin
Sequence of CYP2D6 (P10635 whole entry): as the sequence (P10635 whole entry) above
In short: as §1, with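 “(Sacchrosomes). […]” for “(Sacchrosomes).”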

[15] = biological target: Cytochrome P450 3A4 (Homo sapiens, UniProt P08684); test: Inhibition of human recombinant CYP3A4 expressed in HEK293 cells using dibenzylfluorescein substrate substrate preincubated for 30 mins followed by substrate addition and measured after 60 mins by fluorescence assay relative to control; type: ADME, cell-based
Sequence of Cytochrome P450 3A4 (P08684 whole entry): as the sequence (P08684 whole entry) above
In short: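 HEK293 cells adapted to suspension and transiently transfected with pcDNA3.1 plasmids carrying the individual CYP; 100×10^3 cells per well in triplicate. Fluorogenic substrate is then added at 5 μM and fluorescence read for 60 min.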

Structure (SMILES): COc1c(O)cc2oc(-c3ccc(O)cc3)cc(=O)c2c1O [HISPIDULIN]
inhibition at 10 µM [1]: 86%

Structure (SMILES): CC(C)=CCOc1c2occc2cc2ccc(=O)oc12 [PENTOSALEN]
inhibition at 10 µM [1]: 71%

Structure (SMILES): O=C(/C=C/C=C/c1ccc2c(c1)OCO2)N1CCCCC1 [PIPERINE]
inhibition at 10 µM [1]: 42%

Structure (SMILES): CC1=CC(=O)c2c(O)cccc2C1=O [PLUMBAGIN]
IC50 [15]: > 10 µM
IC50 [2]: > 10 µM
inhibition at 10 µM [3]: 55%
inhibition at 10 µM [4]: 12%
IC50 [5]: 6.15 µM
IC50 [6]: > 10 µM
inhibition at 10 µM [7]: 40%
IC50 [8]: 2.77 µM
Ki [8]: 2.56 µM
IC50 [9]: 2.46 µM
Ki [9]: 2.36 µM
inhibition at 10 µM [10]: 15%
inhibition at 10 µM [11]: 11%
inhibition at 1 h, 10 µM [12]: 86%
IC50 [13]: > 10 µM
inhibition at 10 µM [14]: 10%

Structure (SMILES): COc1cc2ccc(=O)oc2c2ccoc12 [SPHONDIN]
inhibition at 10 µM [1]: 67%

Structure (SMILES): O=c1cc(-c2ccc(O)cc2)oc2c([C@@H]3O[C@H](CO)[C@@H](O)[C@H](O)[C@H]3O)c(O)cc(O)c12 [VITEXIN]
inhibition at 10 µM [1]: 42%

Structure (SMILES): CC1=C(CO)C(=O)O[C@@H]([C@@H](C)[C@H]2CC[C@H]3[C@@H]4C[C@H]5O[C@]56[C@@H](O)C=CC(=O)[C@]6(C)[C@H]4CC[C@]23C)C1 [WITHAFERIN A]
inhibition at 10 µM [1]: 50%

Further lines, results first:

IC50 [2]: > 10 µM
inhibition at 10 µM [3]: 99%
inhibition at 10 µM [4]: 8%
IC50 [5]: 34.6 µM
IC50 [6]: > 10 µM
inhibition at 10 µM [7]: 5%
IC50 [8]: 4.02 µM
Ki [8]: 3.8 µM
inhibition at 10 µM [1]: 92%
IC50 [9]: 0.04 µM
Ki [9]: 0.031 µM
inhibition at 10 µM [10]: 11%
inhibition at 10 µM [11]: 12%
inhibition at 1 h, 10 µM [12]: 75%
IC50 [13]: > 10 µM
inhibition at 10 µM [14]: 8%
Structure (SMILES): COc1c2occc2c(OC)c2c(=O)cc(C)oc12 [KHELLIN]

inhibition at 10 µM [1]: 34%
Structure (SMILES): COc1ccc2ccc(=O)oc2c1CC=C(C)C [OSTHOLE]

inhibition at 10 µM [1]: 56%
Structure (SMILES): CC1(C)O[C@H]1COc1c2ccoc2cc2oc(=O)ccc12 [OXYPEUCEDANIN]

inhibition at 10 µM [1]: 69%
Structure (SMILES): O=c1ccc2cc3ccoc3cc2o1 [PSORALEN]
